The full list was thinned out, with hits kept by preference.
T cruzi HTS = blocks T. cruzi growth inside host cells. intracellular Trypanosoma cruzi in host cells, plate reader. activity score (inhibition), % at 5.01 µM. 22,000 tested, 4.9% active; in the data active = activity score above about 55%; inconclusive = no clear call, values can overlap the other calls;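 also: parasites and compound incubated about four days before reading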
A1 apoptosis 2 = blocks A1, raising caspase activity. MEF A1-2A-BIM cells, caspase-Glo luminescence, 3 h; percent of clofoctol response, DMSO zero. caspase activation, % (test concentration not listed). 24,000 tested, under 10 active; in the data active = caspase activation above about 5.9%; inconclusive = no clear call, values can overlap the other calls; inactive = below about 2.2%
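system = A1-2A-BIM-expressing MEF cells | quantity = 2500 MEF cells/well | dosing = 50 nL compound per well, pinned | schedule = overnight cell settling, then 3 h compound exposure, 37 °C | signal = luminescence from DEVD-luciferin Caspase-Glo reagent, 1:1 in 50 mM HEPES, 1 h RT | read-out = Caspase-3/7 activation, seen as rise in luminescence signal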
INS-1E rescue = INS-1E beta cell protection from cytokine death. INS-1E cytokine-induced death, ATP luminescence, 48 h; normalised: neutral wells 0, positive control 100. protection from cytokine-induced ATP loss, % at 10 µM. 20,000 tested, 0.1% active;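 active = mean replicate protection from cytokine-induced ATP loss at least 50% and at least 75% of replicates each reaching 50%; inconclusive = meets only one of the two criteria, mean or replicate share; inactive = fails both the mean and replicate share criteria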
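Material: INS-1E rat cells; Quantity: 8000 cells/well; Buffer or medium: phenol-red-free RPMI with 5% fetal bovine serum; Probe or stimulus: cytokine cocktail of IFN-γ, TNF-α and IL-1β; Compound dosing: single test concentration per compound, delivered by pin transfer; Incubation: 48 h co-treatment, 10 min post-lysis read; Signal: CellTiter-Glo luminescence.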
Large screens that a line does not name were inactive.

Nc1cccc(COc2ccc(/C=C/C(=O)NO)cc2)c1	none (no result: T cruzi HTS, INS-1E rescue)
O=C(NCCO)C1=C[C@H](Oc2ccccc2I)[C@@H](O)[C@H](N(Cc2ccco2)C(=O)Cc2ccccc2)C1	none (no result: T cruzi HTS, INS-1E rescue)
C[C@@H]1CN([C@@H](C)CO)C(=O)c2cc(NS(=O)(=O)c3ccccc3)ccc2O[C@@H]1CN(C)Cc1ccc(-c2ccccc2)cc1	none (no result: A1 apoptosis 2)
C[C@H](CO)N1C[C@H](C)[C@H](CN(C)Cc2ccc(-c3ccccc3)cc2)Oc2ccc(NC(=O)C3CCCCC3)cc2CC1=O	T cruzi HTS 67.1 (no result: A1 apoptosis 2)
COc1cc(/C=N/NC(=O)CCCCCC(=O)NO)ccc1O	none (no result: T cruzi HTS, INS-1E rescue)
C[C@H](CO)N1C[C@H](C)[C@H](CN(C)Cc2ccccc2)Oc2ccc(N(C)C)cc2C1=O	none
C[C@H](CO)N1C[C@H](C)[C@H](CN(C)C(=O)Nc2ccc(F)cc2)Oc2c(NC(=O)Nc3cccc4ccccc34)cccc2C1=O	T cruzi HTS 70.8
C[C@@H]1CN([C@H](C)CO)C(=O)c2cccc(NC(=O)Nc3ccc(C(F)(F)F)cc3)c2O[C@@H]1CN(C)C(=O)Nc1ccc2c(c1)OCO2	none
O=C(NO)c1ccc(C(=O)N/N=C/Cc2ccccc2)cc1	none (no result: T cruzi HTS, INS-1E rescue)
CC(C)(C)OC(=O)Nc1cccc(/C=N/NC(=O)c2ccccn2)c1	none (no result: A1 apoptosis 2)
C[C@H]1CN([C@@H](C)CO)C(=O)c2cccc(NC(=O)c3cnccn3)c2O[C@@H]1CN(C)Cc1ccc(Cl)c(Cl)c1	none (no result: A1 apoptosis 2)
O=C(O)c1cccc(/C=N/NC(=O)c2ccc(C(=O)NO)cc2)c1	none
C[C@H]1CN([C@@H](C)CO)C(=O)c2cccc(NC(=O)NC3CCCCC3)c2O[C@@H]1CN(C)C(=O)Nc1ccc(C(F)(F)F)cc1	none
C[C@@H]1CN([C@@H](C)CO)C(=O)c2cccc(NC(=O)Nc3ccccc3)c2O[C@H]1CN(C)Cc1ccc(Cl)c(Cl)c1	T cruzi HTS 59 (no result: A1 apoptosis 2)
C[C@H](CO)N1C[C@H](C)[C@H](CN(C)C(=O)Nc2ccccc2)Oc2c(NC(=O)Nc3cccc4ccccc34)cccc2C1=O	T cruzi HTS 63.4
C[C@H](CO)N1C[C@H](C)[C@H](CN(C)Cc2ccc(C(=O)O)cc2)Oc2c(NC(=O)c3ccncc3)cccc2C1=O	none
C[C@@H]1CN([C@H](C)CO)C(=O)c2cccc(NC(=O)c3nc4ccccc4s3)c2O[C@@H]1CN(C)Cc1ccccc1	none
C[C@@H]1CN([C@@H](C)CO)C(=O)c2cccc(NC(=O)CCCCCC(=O)Nc3ccccc3N)c2O[C@H]1CN(C)Cc1ccc(Oc2ccccc2)cc1	T cruzi HTS 84
Cc1ccc(S(=O)(=O)Nc2cccc3c2O[C@@H](CN(C)S(C)(=O)=O)[C@@H](C)CN([C@H](C)CO)C3=O)cc1	none (no result: A1 apoptosis 2)
C[C@@H]1CN([C@H](C)CO)C(=O)c2cccc(NS(C)(=O)=O)c2O[C@H]1CN(C)Cc1ccncc1	none
COc1ccc(NC(=O)Nc2ccc3c(c2)C(=O)N([C@H](C)CO)C[C@H](C)[C@@H](CN(C)CC2CCCCC2)OCCCC[C@@H](C)O3)cc1	T cruzi HTS 76 (no result: A1 apoptosis 2)
C[C@H]1CN([C@@H](C)CO)C(=O)c2cc(NS(=O)(=O)c3ccccc3)ccc2O[C@@H]1CN(C)Cc1ccc(-c2ccccc2)cc1	T cruzi HTS 67
Cc1c(NC(=O)/C(C#N)=C/c2cccc([N+](=O)[O-])c2)c(=O)n(-c2ccccc2)n1C	none (no result: T cruzi HTS, INS-1E rescue)
C[C@H](CO)N1C[C@H](C)[C@@H](CN(C)Cc2ccccc2)Oc2c(NS(C)(=O)=O)cccc2C1=O	T cruzi HTS 59
O=C(N/N=C/c1ccc(CO)o1)c1ccccn1	none (no result: A1 apoptosis 2)
C[C@@H]1CN([C@H](C)CO)C(=O)c2cccc(NC(=O)Nc3cccc4ccccc34)c2O[C@H]1CN(C)C(=O)Nc1ccc(C(F)(F)F)cc1	none
C[C@H]1CN([C@@H](C)CO)C(=O)c2cccc(NC(=O)Nc3ccc(C(F)(F)F)cc3)c2O[C@@H]1CN(C)C(=O)Nc1ccc(F)cc1	none
O=C(NCc1ccccc1)C1=C[C@@H](c2cccs2)C[C@@H](OCc2ccc(CO)cc2)O1	none (no result: T cruzi HTS, INS-1E rescue)
C[C@@H]1CN([C@H](C)CO)C(=O)c2cccc(NC(=O)Nc3ccc4c(c3)OCO4)c2O[C@@H]1CN(C)Cc1ccc(Cl)c(Cl)c1	none (no result: A1 apoptosis 2)
C[C@@H]1CN([C@@H](C)CO)C(=O)c2cccc(NC(=O)c3nc4ccccc4s3)c2O[C@@H]1CN(C)Cc1ccc(C(=O)O)cc1	none (no result: A1 apoptosis 2)
C[C@@H]1CN([C@@H](C)CO)C(=O)c2cccc(NC(=O)Nc3ccc(C(F)(F)F)cc3)c2O[C@@H]1CN(C)C(=O)Nc1ccc(C(F)(F)F)cc1	T cruzi HTS 88 (no result: A1 apoptosis 2)
O=C(CCCCCCC(=O)Nc1ccccc1O)N/N=C/c1c[nH]c2ccccc12	none
COc1cc2c(cc1O)C(C1CC1)N(C)CC2 (centres undefined)	none (no result: T cruzi HTS, INS-1E rescue)
C[C@H](CO)N1C[C@H](C)[C@H](CN(C)Cc2ccc(C(F)(F)F)cc2)Oc2c(NC(=O)c3nc4ccccc4s3)cccc2C1=O	T cruzi HTS 66.7
C[C@H](CO)N1C[C@H](C)[C@H](CN(C)S(=O)(=O)c2ccc(F)cc2)Oc2c(NS(=O)(=O)c3ccc(F)cc3)cccc2C1=O	T cruzi HTS 61.3
C[C@H]1CN([C@@H](C)CO)C(=O)c2cccc(NC(=O)Nc3ccc4c(c3)OCO4)c2O[C@@H]1CN(C)CC1CC1	none
C[C@@H]1CN([C@H](C)CO)C(=O)c2cc(NC(=O)Nc3ccc(C(F)(F)F)cc3)ccc2O[C@H]1CN(C)S(=O)(=O)c1ccc(F)cc1	T cruzi HTS 64.6
C[C@H]1CN([C@@H](C)CO)C(=O)c2cccc(NC(=O)C3CCCCC3)c2O[C@H]1CN(C)Cc1ccc(C(=O)Nc2ccccc2N)cc1	T cruzi HTS 66 (no result: A1 apoptosis 2)
C[C@H]1CN([C@@H](C)CO)C(=O)c2cccc(NC(=O)c3nc4ccccc4s3)c2O[C@@H]1CN(C)Cc1ccc(Oc2ccccc2)cc1	none
O=C1O[C@H](c2ccccc2)[C@H](c2ccccc2)N2[C@H]1[C@@H](C(=O)NC[C@H](O)c1ccccc1)[C@]1(C(=O)Nc3ccccc31)[C@H]2c1ccc(OCCO)cc1	none (no result: T cruzi HTS, INS-1E rescue)
C[C@H]1CN([C@@H](C)CO)C(=O)c2cccc(NC(=O)c3ccncc3)c2O[C@H]1CN(C)Cc1ccc(Oc2ccccc2)cc1	T cruzi HTS 82
C[C@H]1CN([C@@H](C)CO)C(=O)c2cccc(NC(=O)c3nc4ccccc4s3)c2O[C@@H]1CN(C)Cc1ccc(Cl)c(Cl)c1	T cruzi HTS 65
Cc1noc(C)c1S(=O)(=O)Nc1ccc2c(c1)C(=O)N([C@@H](C)CO)C[C@@H](C)[C@@H](CN(C)Cc1ccc(C(=O)Nc3ccccc3N)cc1)O2	none
C[C@H](CO)N1C[C@H](C)[C@@H](CN(C)Cc2ccc(C(F)(F)F)cc2)Oc2c(NS(=O)(=O)c3ccccc3)cccc2C1=O	T cruzi HTS 66 (no result: A1 apoptosis 2)
COC(=O)CCCCCCC(=O)N/N=C/c1ccc(O)c2ccccc12	none
Cc1ccc(S(=O)(=O)Nc2ccc3c(c2)CC(=O)N([C@H](C)CO)C[C@@H](C)[C@H](CN(C)CC2CCCCC2)O3)cc1	T cruzi HTS 85

From PubChem
